Laboratory results as given in ChEMBL document CHEMBL1147762, “A new chemical tool for exploring the physiological function of the PDE2 isozyme” (Bioorg Med Chem Lett, 2006).

What was measured:
Phosphodiesterase 3 = Phosphodiesterase 3 (Homo sapiens, UniProt Q14432+Q13370); test: Inhibitory activity against PDE3 by scintillation proximity assay; assay type: protein assay
Summary of the method: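 Phosphodiesterase inhibition run as a scintillation proximity assay, with enzyme at a concentration in the linear range. Final substrate was 1 µM, below one-third of the enzyme K_M, so that IC50 approximates Ki. Values are means of n experiments with standard deviation.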

[1] = biological target: cGMP-specific 3',5'-cyclic phosphodiesterase (Homo sapiens, UniProt O76074); test: Inhibitory activity against PDE5 by scintillation proximity assay
Summary of the method: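 Scintillation proximity assay for phosphodiesterase inhibition. Enzyme is used at a concentration within the linear range, and its KM was measured. Final substrate concentration is 1 µM, below one-third of KM, so IC50 approximates Ki. Results are means of n experiments with standard deviation.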

[2] = biological target: Adrenergic receptor alpha-1 (Homo sapiens) (UniProt P35348+P25100+P35368); test: Percentage binding to adrenergic alpha-1 receptor at 10 uM; assay type: protein assay
[3] = biological target: Adrenergic receptor alpha-2 (Homo sapiens) (UniProt P08913+P18825+P18089); test: Percentage binding to adrenergic alpha-2 receptor at 10 uM; assay type: protein assay
[4] = biological target: Beta-1 adrenergic receptor (Homo sapiens) (UniProt P08588); test: Percentage binding to adrenergic beta-1 receptor at 10 uM
[5] = biological target: Beta-2 adrenergic receptor (Homo sapiens) (UniProt P07550); test: Percentage binding to adrenergic beta-2 receptor at 10 uM
Beta-2 adrenergic receptor (Homo sapiens), sequence (P07550 whole entry, looked up): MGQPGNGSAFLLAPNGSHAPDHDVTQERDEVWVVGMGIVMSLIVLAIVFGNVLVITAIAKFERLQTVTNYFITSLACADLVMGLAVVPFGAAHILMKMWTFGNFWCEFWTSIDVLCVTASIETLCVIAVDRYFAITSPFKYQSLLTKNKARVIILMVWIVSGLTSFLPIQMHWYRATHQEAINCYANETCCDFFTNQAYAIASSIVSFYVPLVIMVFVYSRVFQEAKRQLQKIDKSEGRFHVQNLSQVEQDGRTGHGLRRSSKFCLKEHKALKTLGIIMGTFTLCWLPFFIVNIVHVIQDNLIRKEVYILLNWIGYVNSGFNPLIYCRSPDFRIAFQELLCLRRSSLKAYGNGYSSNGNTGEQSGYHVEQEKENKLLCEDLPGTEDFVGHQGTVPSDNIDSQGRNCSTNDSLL

[6] = biological target: Acetylcholine receptor; alpha1/beta1/delta/gamma (Homo sapiens) (UniProt P02708+P07510+P11230+Q07001); test: Percentage binding to muscle NACHR at 10 uM; assay type: tissue-based; conditions: Muscle tissue
[7] = biological target: Mu-type opioid receptor (Homo sapiens) (UniProt P35372); test: Percentage binding to opioid mu at 10 uM
Mu-type opioid receptor (Homo sapiens), sequence (P35372 whole entry): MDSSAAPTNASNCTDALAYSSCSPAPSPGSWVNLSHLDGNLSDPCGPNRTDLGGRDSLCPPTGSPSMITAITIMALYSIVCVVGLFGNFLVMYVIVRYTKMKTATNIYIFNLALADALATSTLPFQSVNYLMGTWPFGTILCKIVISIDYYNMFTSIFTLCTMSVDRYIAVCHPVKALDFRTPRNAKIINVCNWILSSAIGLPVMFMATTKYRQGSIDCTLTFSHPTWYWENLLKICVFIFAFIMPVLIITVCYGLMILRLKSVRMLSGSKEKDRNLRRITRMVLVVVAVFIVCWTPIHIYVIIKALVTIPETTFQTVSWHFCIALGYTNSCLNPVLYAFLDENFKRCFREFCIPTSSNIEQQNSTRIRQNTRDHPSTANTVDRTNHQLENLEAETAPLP

[8] = biological target: Ribosomal protein S6 kinase (P70S6K) (Homo sapiens) (UniProt Q9UBS0+P23443); test: Inhibition of p70S6K at 10 uM; assay type: protein-complex assay
[9] = biological target: Rho-associated protein kinase 2 (Homo sapiens) (UniProt O75116); test: Inhibition of ROCK2 at 10 uM
[10] = biological target: AMP-activated protein kinase, AMPK (Homo sapiens) (UniProt P54646+O43741+P54619+Q9UGJ0+Q9Y478+Q13131+Q9UGI9); test: Inhibition of AMPK at 10 uM; assay type: protein-complex assay
[11] = biological target: Casein kinase II (Homo sapiens) (UniProt P67870+P68400+P19784); test: Inhibition of CK2 at 10 uM; assay type: protein-complex assay
[12] = biological target: Tyrosine-protein kinase Lck (Homo sapiens) (UniProt P06239); test: Inhibition of LCK at 10 uM
Tyrosine-protein kinase Lck (Homo sapiens), sequence (P06239 2-509 limits assumed): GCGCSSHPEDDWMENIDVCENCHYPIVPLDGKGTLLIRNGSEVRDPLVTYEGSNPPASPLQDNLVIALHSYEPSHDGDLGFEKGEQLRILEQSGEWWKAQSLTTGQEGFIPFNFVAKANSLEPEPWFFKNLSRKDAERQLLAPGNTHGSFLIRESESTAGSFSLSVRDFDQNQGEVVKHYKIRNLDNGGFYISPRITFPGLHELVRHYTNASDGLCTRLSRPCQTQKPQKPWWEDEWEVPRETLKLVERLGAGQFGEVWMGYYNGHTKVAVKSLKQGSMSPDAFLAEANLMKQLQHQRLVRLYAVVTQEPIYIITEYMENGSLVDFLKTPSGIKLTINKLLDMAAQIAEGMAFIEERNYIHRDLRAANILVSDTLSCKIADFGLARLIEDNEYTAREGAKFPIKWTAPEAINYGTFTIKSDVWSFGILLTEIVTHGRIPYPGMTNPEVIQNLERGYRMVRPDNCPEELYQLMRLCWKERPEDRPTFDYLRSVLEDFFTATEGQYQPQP

[13] = biological target: B2 bradykinin receptor (Homo sapiens) (UniProt P30411); test: Percentage binding to bradykinin B2 at 10 uM
[14] = biological target: D(1A) dopamine receptor (Homo sapiens) (UniProt P21728); test: Percentage binding to dopamine D1 at 10 uM
[15] = biological target: D(3) dopamine receptor (Homo sapiens) (UniProt P35462); test: Percentage binding to dopamine D3 at 10 uM
[16] = biological target: Sodium-dependent dopamine transporter (Homo sapiens) (UniProt Q01959); test: Activity against dopamine uptake at 10 uM
[17] = biological target: Glutamate receptor ionotropic kainate (Homo sapiens) (UniProt P39086+Q16478+Q16099+Q13002+Q13003); test: Percentage binding to kainate receptor at 10 uM; assay type: protein-complex assay
[18] = biological target: Histamine H1 receptor (Homo sapiens) (UniProt P35367); test: Percentage binding to histamine H1 at 10 uM
Histamine H1 receptor (Homo sapiens), sequence (P35367 whole entry): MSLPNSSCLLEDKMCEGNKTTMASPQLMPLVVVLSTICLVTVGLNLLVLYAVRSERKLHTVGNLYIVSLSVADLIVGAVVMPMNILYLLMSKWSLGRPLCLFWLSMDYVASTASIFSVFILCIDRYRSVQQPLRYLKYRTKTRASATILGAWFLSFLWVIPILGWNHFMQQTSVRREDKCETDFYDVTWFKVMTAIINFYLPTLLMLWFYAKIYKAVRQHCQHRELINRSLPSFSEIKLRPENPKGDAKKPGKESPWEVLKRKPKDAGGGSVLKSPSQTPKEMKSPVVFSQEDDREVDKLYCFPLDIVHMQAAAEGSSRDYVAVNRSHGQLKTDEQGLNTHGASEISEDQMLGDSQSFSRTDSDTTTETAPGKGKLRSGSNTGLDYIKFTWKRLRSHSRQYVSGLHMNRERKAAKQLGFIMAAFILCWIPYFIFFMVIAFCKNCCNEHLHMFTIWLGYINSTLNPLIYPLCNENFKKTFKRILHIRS

[19] = biological target: Histamine H2 receptor (Homo sapiens) (UniProt P25021); test: Percentage binding to histamine H2 at 10 uM
Histamine H2 receptor (Homo sapiens), sequence (P25021 whole entry): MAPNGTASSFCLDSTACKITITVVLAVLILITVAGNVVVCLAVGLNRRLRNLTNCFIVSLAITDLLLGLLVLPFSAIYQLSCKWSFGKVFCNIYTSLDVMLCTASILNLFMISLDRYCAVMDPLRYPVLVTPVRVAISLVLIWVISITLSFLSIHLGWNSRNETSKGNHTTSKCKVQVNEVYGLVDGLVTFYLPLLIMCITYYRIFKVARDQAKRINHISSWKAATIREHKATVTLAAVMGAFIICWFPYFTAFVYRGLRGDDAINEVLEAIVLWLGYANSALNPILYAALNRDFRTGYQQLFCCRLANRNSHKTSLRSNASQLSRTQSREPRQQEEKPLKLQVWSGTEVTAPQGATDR

[20] = biological target: Muscarinic acetylcholine receptor M1 (Homo sapiens) (UniProt P11229); test: Percentage binding to muscarinic M1 at 10 uM
Muscarinic acetylcholine receptor M1 (Homo sapiens), sequence (P11229 whole entry): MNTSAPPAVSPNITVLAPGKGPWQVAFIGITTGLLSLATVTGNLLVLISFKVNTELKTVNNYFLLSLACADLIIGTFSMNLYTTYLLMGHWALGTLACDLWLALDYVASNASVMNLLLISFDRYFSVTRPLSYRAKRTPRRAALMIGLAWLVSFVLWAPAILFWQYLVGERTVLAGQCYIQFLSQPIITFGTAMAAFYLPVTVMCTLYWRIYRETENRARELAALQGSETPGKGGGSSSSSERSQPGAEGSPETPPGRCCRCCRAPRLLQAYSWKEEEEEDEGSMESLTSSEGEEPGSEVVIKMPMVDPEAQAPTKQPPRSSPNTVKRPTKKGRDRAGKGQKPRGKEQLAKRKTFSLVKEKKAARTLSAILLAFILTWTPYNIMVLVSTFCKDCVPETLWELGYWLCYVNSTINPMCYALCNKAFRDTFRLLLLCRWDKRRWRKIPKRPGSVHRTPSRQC

[21] = biological target: Substance-P receptor (Homo sapiens) (UniProt P25103); test: Percentage binding to neurokinin K1 at 10 uM
[22] = Percentage binding to neuronal NACHR at 10 uM
Summary of the method: (§1)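 Single-concentration screen within a panel of 54 receptors and ion channels, measuring binding or interaction at each target.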

[23] = biological target: Serotonin 3 (5-HT3) receptor (Homo sapiens) (UniProt P46098+A5X5Y0+O95264+Q70Z44+Q8WXA8); test: Percentage binding to serotonin 5HT3 at 10 uM; assay type: protein-complex assay
[24] = biological target: Glucocorticoid receptor (Homo sapiens) (UniProt P04150); test: Percentage binding to glucocorticord receptor at 10 uM
[25] = biological target: Vasopressin V1 receptor (Homo sapiens) (UniProt P37288+P47901); test: Percentage binding to vasopressin V1 at 10 uM; assay type: protein assay
[26] = biological target: Mitogen-activated protein kinase 1 (Homo sapiens) (UniProt P28482); test: Inhibition of MAPK2 at 10 uM
[27] = biological target: Mitogen-activated protein kinase 14 (Homo sapiens) (UniProt Q16539); test: Inhibition of SAPK2a at 10 uM
[28] = biological target: Mitogen-activated protein kinase 11 (Homo sapiens) (UniProt Q15759); test: Inhibition of SAPK2b at 10 uM
[29] = biological target: MAP kinase-activated protein kinase 2 (Homo sapiens) (UniProt P49137); test: Inhibition of MAPKAPK2 at 10 uM
[30] = biological target: MAP kinase-activated protein kinase 5 (Homo sapiens) (UniProt Q8IW41); test: Inhibition of PRAK at 10 uM
[31] = biological target: cAMP-dependent protein kinase (PKA) (Homo sapiens) (UniProt P22694+P17612+P22612); test: Inhibition of PKA at 10 uM; assay type: protein assay
[32] = biological target: RAC-alpha serine/threonine-protein kinase (Homo sapiens) (UniProt P31749); test: Inhibition of PKBalpha at 10 uM
[33] = biological target: Serine/threonine-protein kinase Sgk1 (Homo sapiens) (UniProt O00141); test: Inhibition of SGK at 10 uM
[34] = biological target: Dual specificity tyrosine-phosphorylation-regulated kinase 1A (Homo sapiens) (UniProt Q13627); test: Inhibition of DYRK1A at 10 uM
[35] = biological target: Serine/threonine-protein kinase Nek6 (Homo sapiens) (UniProt Q9HC98); test: Inhibition of NEK6 at 10 uM
[36] = biological target: Voltage-dependent L-type calcium channel subunit alpha-1D (Homo sapiens) (UniProt Q01668); test: Percentage binding to dihydropyridine sensitive Ca2+ channel D at 10 uM; summary of the method: as §1
Voltage-dependent L-type calcium channel subunit alpha-1D (Homo sapiens), sequence (Q01668 whole entry): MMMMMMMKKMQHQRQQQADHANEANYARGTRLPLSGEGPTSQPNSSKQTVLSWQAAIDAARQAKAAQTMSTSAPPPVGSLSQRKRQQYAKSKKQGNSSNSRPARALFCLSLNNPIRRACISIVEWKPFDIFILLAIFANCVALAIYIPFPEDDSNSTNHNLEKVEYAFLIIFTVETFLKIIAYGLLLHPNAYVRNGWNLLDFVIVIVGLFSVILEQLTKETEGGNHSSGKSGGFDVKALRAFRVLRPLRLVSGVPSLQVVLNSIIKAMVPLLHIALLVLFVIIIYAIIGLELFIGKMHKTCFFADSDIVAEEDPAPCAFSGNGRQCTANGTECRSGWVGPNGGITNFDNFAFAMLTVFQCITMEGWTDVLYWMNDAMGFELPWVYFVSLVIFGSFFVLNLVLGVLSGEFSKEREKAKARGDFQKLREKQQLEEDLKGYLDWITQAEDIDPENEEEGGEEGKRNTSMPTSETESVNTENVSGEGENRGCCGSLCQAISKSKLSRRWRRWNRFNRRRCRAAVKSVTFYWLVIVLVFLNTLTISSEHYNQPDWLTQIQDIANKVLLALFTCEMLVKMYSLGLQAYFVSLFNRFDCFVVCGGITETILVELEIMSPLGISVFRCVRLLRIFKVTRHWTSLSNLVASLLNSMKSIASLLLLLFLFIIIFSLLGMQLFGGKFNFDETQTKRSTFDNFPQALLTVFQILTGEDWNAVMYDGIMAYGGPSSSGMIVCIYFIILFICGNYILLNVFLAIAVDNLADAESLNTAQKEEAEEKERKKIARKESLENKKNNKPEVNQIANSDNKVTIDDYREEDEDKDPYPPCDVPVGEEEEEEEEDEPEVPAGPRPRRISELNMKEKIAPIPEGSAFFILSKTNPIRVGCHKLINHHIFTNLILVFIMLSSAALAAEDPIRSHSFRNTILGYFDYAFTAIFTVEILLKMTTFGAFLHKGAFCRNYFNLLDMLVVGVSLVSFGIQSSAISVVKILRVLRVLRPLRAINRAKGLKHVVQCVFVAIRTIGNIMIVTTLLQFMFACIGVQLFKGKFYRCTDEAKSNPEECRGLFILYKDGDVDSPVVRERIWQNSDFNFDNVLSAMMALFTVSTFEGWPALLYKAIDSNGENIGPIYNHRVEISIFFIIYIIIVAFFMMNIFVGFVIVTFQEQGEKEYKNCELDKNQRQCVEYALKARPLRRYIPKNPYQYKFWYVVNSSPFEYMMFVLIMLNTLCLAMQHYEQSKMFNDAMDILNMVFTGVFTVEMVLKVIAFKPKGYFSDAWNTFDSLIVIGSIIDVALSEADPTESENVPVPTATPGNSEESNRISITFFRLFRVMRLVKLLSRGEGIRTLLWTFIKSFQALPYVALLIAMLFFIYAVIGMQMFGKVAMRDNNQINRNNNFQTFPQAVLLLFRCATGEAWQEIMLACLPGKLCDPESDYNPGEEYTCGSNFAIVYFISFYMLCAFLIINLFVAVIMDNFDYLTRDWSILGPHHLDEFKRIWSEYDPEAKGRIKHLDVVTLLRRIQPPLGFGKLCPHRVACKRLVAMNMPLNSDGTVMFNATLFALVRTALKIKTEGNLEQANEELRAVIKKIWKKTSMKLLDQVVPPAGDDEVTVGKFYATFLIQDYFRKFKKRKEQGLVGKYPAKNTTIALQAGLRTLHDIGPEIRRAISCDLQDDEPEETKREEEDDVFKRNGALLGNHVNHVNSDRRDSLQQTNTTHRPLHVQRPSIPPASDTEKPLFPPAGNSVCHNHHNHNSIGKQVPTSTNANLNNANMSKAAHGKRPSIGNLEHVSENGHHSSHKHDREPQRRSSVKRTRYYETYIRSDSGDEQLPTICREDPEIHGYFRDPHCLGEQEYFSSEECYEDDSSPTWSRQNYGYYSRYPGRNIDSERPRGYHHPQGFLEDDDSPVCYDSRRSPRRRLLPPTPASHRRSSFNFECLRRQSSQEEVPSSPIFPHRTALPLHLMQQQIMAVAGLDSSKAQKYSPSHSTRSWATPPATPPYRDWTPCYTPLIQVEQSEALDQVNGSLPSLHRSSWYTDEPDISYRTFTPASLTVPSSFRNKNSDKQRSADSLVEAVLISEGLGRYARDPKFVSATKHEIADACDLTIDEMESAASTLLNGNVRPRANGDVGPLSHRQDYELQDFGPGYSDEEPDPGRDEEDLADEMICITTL

[37] = biological target: Voltage-dependent L-type calcium channel subunit alpha-1D (Homo sapiens) (UniProt Q01668); test: Percentage binding to Ca2+ channel D at 10 uM; summary of the method: as §1
[38] = Half life in rat liver microsome; assay type: ADME; conditions: liver microsomes
[39] = Basolateral Caco-2 cell membrane permeability; assay type: ADME, cell-based; conditions: human
[40] = Clearance in rat; assay type: ADME, organism-based; conditions: Sprague-Dawley, in vivo
Summary of the method: (§2)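 Sprague–Dawley rats were dosed intravenously at 1 mg/kg in EtOH:PEG 400:H2O (1:4:5) and orally at 30 mg/kg in 0.5% methylcellulose.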

[41] = Volume of distribution in rat; assay type: ADME, organism-based; conditions: Sprague-Dawley, in vivo, read-out: Vdss
[42] = Half life in rat; assay type: ADME, organism-based; conditions: Sprague-Dawley, in vivo; summary of the method: as §2

SMILES: CN1C(=O)C(C(=O)Nc2nncs2)c2cc3occc3cc21 (stereo not drawn)
- IC50 (Phosphodiesterase 3): > 16 µM
- IC50 [1]: > 16 µM
- Activity [2]: 0%
- Activity [3]: 16%
- Activity [4]: 15%
- Activity [5]: 12%
- Activity [6]: 0%
- Activity [7]: 3%
- inhibition [8]: 23%
- inhibition [9]: 20%
- inhibition [10]: 8%
- inhibition [11]: 32%
- inhibition [12]: 5%
- Activity [13]: 5%
- Activity [14]: 5%
- Activity [15]: 0%
- Activity [16]: 11%
- Activity [17]: 0%
- Activity [18]: 7%
- Activity [19]: 0%
- Activity [20]: 9%
- Activity [21]: 0%
- Activity [22]: 7%
- Activity [23]: 0%
- Activity [24]: 0%
- Activity [25]: 5%
- inhibition [26]: 12%
- inhibition [27]: 0%
- inhibition [28]: 5%
- inhibition [29]: 8%
- inhibition [30]: 28%
- inhibition [31]: 16%
- inhibition [32]: 14%
- inhibition [33]: 0%
- inhibition [34]: 53%
- inhibition [35]: 7%
- Activity [36]: 0%
- Activity [37]: 0%
- half-life [38]: 1.38 h
- Papp [39]: 32 ×10⁻⁶ cm/s
- clearance [40]: 8.8 mL/min/kg
- Vd [41]: 0.1 L/kg
- half-life [42]: 1.6 h
